# Shown are actives, neighbours in structure and some others; about 5.9% of the full set was active somewhere.
# GASC1 inh – KDM4C (human) demethylase inhibition. GST-KDM4C 2-372, H3K9me3 peptide, LANCE TR-FRET. AID 720574. 96,000 tested, 0.15% active. inhibition, % at 12.5 µM. Q9H3R0;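 active means mean replicate inhibition above about 25%, with at least 55% of replicates also reaching it, limit read from the data, passing the limit was not always enough; inconclusive means only one of those two conditions met; inactive means neither condition met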
#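 Test system: N-terminal GST-fused human GASC-1 (KDM4C) fragment, residues 2-372; quantity: GASC-1 enzyme at 10 nM final in reaction; dosing: single dose; schedule: 30 min demethylation and 1 h detection at room temperature; signal: LANCE TR-FRET, excitation 340 nm, emissions 618 and 671 nm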
# Pf Dd2 growth – blocks growth of Plasmodium falciparum Dd2 parasites; activity change, % at 10 µM; 94,000 tested, 2.3% active; P. falciparum Dd2 growth, SYBR Green, 72 h; hits give low values; in the data active means activity change below about -80%; inconclusive means no clear call, values can overlap the other calls
# IDH1 R132H inh – IDH1 R132H (human) inhibition | O75874 | IDH1 R132H reductase, diaphorase/resazurin fluorescence, 60 min | AID 624101 | inhibition, % at 10 µM | 70,000 tested, 0.18% active; in the data active means inhibition above about 34%; inconclusive means no clear call, values can overlap the other calls; inactive means below about 11%;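 further: 0% = DMSO and 100% = no enzyme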
# Target sequence (O75874 whole entry R132H): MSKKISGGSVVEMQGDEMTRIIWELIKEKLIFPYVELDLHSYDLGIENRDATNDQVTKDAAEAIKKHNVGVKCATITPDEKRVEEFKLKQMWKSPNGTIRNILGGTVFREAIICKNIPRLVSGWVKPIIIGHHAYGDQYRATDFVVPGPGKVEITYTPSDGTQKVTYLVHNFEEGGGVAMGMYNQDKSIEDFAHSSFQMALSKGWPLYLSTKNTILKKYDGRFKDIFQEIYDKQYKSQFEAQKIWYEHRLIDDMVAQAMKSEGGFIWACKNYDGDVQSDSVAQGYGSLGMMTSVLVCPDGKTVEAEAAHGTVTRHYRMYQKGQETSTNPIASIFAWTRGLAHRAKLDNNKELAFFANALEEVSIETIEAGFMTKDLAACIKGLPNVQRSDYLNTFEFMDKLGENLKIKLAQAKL
# T cruzi growth-1 – inhibitors of T. cruzi proliferation. T. cruzi beta-gal in NIH3T3, GalScreen luminescence, 90 h. inhibition, % at 8.34 µM. 77,000 tested, 5.9% active;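 active means mean inhibition above about 93%, with at least 55% of replicates each passing it, limit read from the data, passing the limit was not always enough; inconclusive means only one of those two conditions holds; inactive means neither condition holds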
# T cruzi growth-2 – blocks T. cruzi growth in NIH3T3 host cells; shares compounds with T cruzi growth-1; T. cruzi beta-gal in NIH3T3, GalScreen luminescence, 90 h; inhibition, % at 8.35 µM; 5,600 tested, 72% active;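 active means mean replicate inhibition above about 95% and at least 55% of replicates individually reaching it, limit read from the data; inconclusive means only one of the two criteria is met; inactive means neither criterion is met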
# T cruzi growth-3 – inhibitors of T. cruzi proliferation; shares compounds with T cruzi growth-1; T. cruzi beta-gal in NIH3T3, GalScreen luminescence, 90 h; inhibition, % at 2.09 µM; 5,600 tested, 21% active;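 active means mean inhibition above about 95%, with at least 55% of replicates also reaching it, limit read from the data; inconclusive means meets just one of the two conditions; inactive means meets neither condition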;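 further: plate controls were neutral control median for no effect and positive control median for full effect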
# NIH3T3 tox – cytotoxicity in mouse NIH/3T3 fibroblasts | 5,600 tested, 14% active | NIH/3T3 viability, CellTiter-Glo ATP luminescence, 90 h | shares compounds with T cruzi growth-1 | AID 651742 | cytotoxicity (signal decrease), % at 8.35 µM;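 active means mean signal decrease across replicates above about 35% based on untreated-well scatter, with enough replicates individually passing, limit read from the data; inconclusive means no rule stated though some were filed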;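 further: 0% = median of neutral control wells and 100% = median of positive control wells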
# 3T3 cytotox 2 – NIH/3T3 (mouse) viability loss; shares compounds with T cruzi growth-1; AID 651744; 5,600 tested, 56% active; inhibition, % at 24.9 µM; NIH/3T3 viability, CellTiter-Glo ATP luminescence, 90 h;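 active means mean loss of cell viability signal at or above a set limit, and enough replicates individually reaching it; inconclusive means meets only the mean limit or only the replicate share; inactive means meets neither condition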;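 further: 0% = median of neutral control wells and 100% = median of positive control wells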
# Active calls of the source: *; ? = inconclusive; . = not tested or not shown.
SMILES,GASC1 inh,Pf Dd2 growth,IDH1 R132H inh,T cruzi growth-1,T cruzi growth-2,T cruzi growth-3,NIH3T3 tox,3T3 cytotox 2
C[C@H](C(=O)N(C)C[C@H]1OCc2ccccc2-c2c(n(C)c3ccccc23)C(=O)N([C@H](C)CO)C[C@H]1C)c1ccccc1,-1,-57,.,.,.,.,.,.
Cc1ccc(S(=O)(=O)N(C)C[C@@H]2Oc3cc(-c4cccc(F)c4)ccc3S(=O)(=O)N([C@@H](C)CO)C[C@@H]2C)cc1,-1,-51,-1,121*,100*,?,-4,37*
COc1cccc(S(=O)(=O)N(C)C[C@@H]2Oc3cc(C#CCC(C)C)ccc3S(=O)(=O)N([C@@H](C)CO)C[C@@H]2C)c1,0,-72,0,?,?,112*,5,9
C[C@@H]1CCCCO[C@H](CN(C)S(=O)(=O)c2cccs2)[C@H](C)CN([C@H](C)CO)C(=O)c2cc(NC(=O)Nc3ccc(F)cc3)ccc2O1,-4,-85*,.,?,113*,100*,-16,12
CN1C(=O)c2cc(NC(=O)c3cccc(Cl)c3)ccc2OC[C@@H]2O[C@H](CC(=O)NC3CCCCC3)CC[C@@H]21,4,-45,.,100*,99*,60,18,60*
CC(C)CC#Cc1ccc2c(c1)O[C@@H](CN(C)Cc1ccncc1)[C@H](C)CN([C@@H](C)CO)S2(=O)=O,-2,-80,1,132*,97*,105*,26,103*
C[C@@H]1CCCCO[C@H](CN(C)C(=O)CCC(F)(F)F)[C@H](C)CN([C@@H](C)CO)C(=O)c2cc(NS(=O)(=O)c3ccc(Cl)cc3)ccc2O1,.,-2,0,104*,103*,68,11,72*
CCCC#Cc1ccc([C@@H]2[C@H]3CN(C(=O)c4ccc5c(c4)OCO5)CCCCN3[C@H]2CO)cc1,-1,-34,.,94,.,.,.,.
C[C@H](O)C#Cc1ccc2c(c1)O[C@@H](CN(C)Cc1ccncc1)[C@H](C)CN([C@H](C)CO)S2(=O)=O,1,-42,1,113*,100*,73,30,39*
CO[C@H]1CN(C)C(=O)c2ccc(NC(=O)C3CCC3)cc2OC[C@@H](C)N(CC2CCCCC2)C[C@@H]1C,-1,-66,0,?,107*,24,-12,103*
C[C@H](CO)N1C[C@H](C)[C@H](CN(C)Cc2ccc(C(=O)O)cc2)OCCCC[C@H](C)Oc2ccc(NC(=O)Nc3cccc4ccccc34)cc2C1=O,1,9,.,29,.,.,.,.
CCC(=O)N(C)C[C@@H]1Oc2cc(C#CCC(C)C)ccc2S(=O)(=O)N([C@H](C)CO)C[C@H]1C,-2,-21,0,53,.,.,.,.
CCCC#Cc1ccc2c(c1)O[C@H](CN(C)Cc1ccncc1)[C@H](C)CN([C@H](C)CO)S2(=O)=O,-1,-37,14,114*,103*,76,37*,?
C/C=C/c1ccc([C@@H]2[C@H](CO)N[C@H]2CN(CC)C(=O)c2ccccn2)cc1,3,-6,.,21,.,.,.,.
C[C@H]1CCCCO[C@H](CN(C)C(=O)Nc2ccc(F)cc2)[C@@H](C)CN([C@@H](C)CO)C(=O)c2cc(NC(=O)c3ccccc3)ccc2O1,-2,-61,2,99*,89,54,8,?
O=C(C[C@H]1C[C@@H]2c3cc(NC(=O)c4cccnc4)ccc3O[C@@H]2[C@@H](CO)O1)NCCc1ccccc1,0,-31,-1,129*,0,-2,-30,-10
CCC(=O)N1CCCCN2[C@@H](CO)[C@H](c3ccc(C#Cc4ccccc4)cc3)[C@@H]2C1,0,-10,.,112*,105*,73,59*,105*
CCc1cccc(C)c1NC(=O)CSc1nnc(-c2ccc(C)cc2)n1C,.,.,0,.,.,.,.,.
C[C@@H]1CCCCO[C@@H](CN(C)Cc2ccc3c(c2)OCO3)[C@@H](C)CN([C@H](C)CO)C(=O)c2cc(NC(=O)Nc3ccc(F)cc3)ccc2O1,-1,-13,4,97*,114*,30,11,-6
CCCNC(=O)CSc1nc2nc(C)c(Cc3cccc(C)c3)c(C)n2n1,.,.,0,.,.,.,.,.
COc1ccc(NC(=O)Nc2ccc3c(c2)C(=O)N([C@H](C)CO)C[C@H](C)[C@@H](CN(C)C(=O)Nc2cccc4ccccc24)OCCCC[C@H](C)O3)cc1,0,-15,.,35,.,.,.,.
COc1ccccc1-c1ccc([C@@H]2[C@@H](C#N)N(C(=O)NC3CCCCC3)[C@@H]2CO)cc1,-3,-35,.,95,.,.,.,.
Cc1cc(OCC(=O)Nc2ccccc2C(=O)NC2CCCCC2)cc(C)c1Cl,.,.,0,.,.,.,.,.
O=C(C[C@@H]1CC[C@H]2[C@@H](COC[C@H](O)CN2Cc2ccc3c(c2)OCO3)O1)Nc1ccccc1,1,-14,.,41,.,.,.,.
C[C@@H]1CN([C@@H](C)CO)S(=O)(=O)c2ccc(C#CC3CC3)cc2O[C@@H]1CN(C)C(=O)Cc1ccncc1,-1,-52,.,88,.,.,.,.
SMILES,GASC1 inh,Pf Dd2 growth,IDH1 R132H inh,T cruzi growth-1,T cruzi growth-2,T cruzi growth-3,NIH3T3 tox,3T3 cytotox 2
OC[C@H]1Nc2ccc(-c3cccc(F)c3)cc2[C@@H]2[C@H]1CCN2Cc1ccncc1,2,-62,.,97*,102*,81,21,89*
COC(=O)c1cc(NC(=O)COc2ccc(Br)cc2)cc(C(=O)OC)c1,.,.,0,.,.,.,.,.
CCCNC(=O)N1[C@@H](CO)[C@H](c2ccccc2)[C@@H]1CNC(=O)c1cccc(F)c1,-1,-45,.,102*,-3,12,-19,-2
C/C(=N\n1c(-c2ccccc2)n[nH]c1=O)c1ccccc1,.,.,0,.,.,.,.,.
CN1C(=O)c2cc(NC(=O)c3ccc(C(F)(F)F)cc3)ccc2OC[C@@H]2O[C@H](CC(=O)NC3Cc4ccccc4C3)CC[C@H]21,0,-53,.,105*,113*,46,16,?
CC(C)CC#Cc1cnc2c(c1)C(=O)N([C@@H](C)CO)C[C@@H](C)[C@@H](CN(C)Cc1ccc(F)cc1)O2,0,-57,-1,?,108*,58,5,57*
O=C(CSc1ncnc2scc(-c3ccc(Br)cc3)c12)Nc1ccccc1,.,.,-1,.,.,.,.,.

# Assay outcomes deposited in PubChem by Broad Institute.
